Source: ChEMBL document CHEMBL1134217, “Addressing the stability of C-capped dipeptide efflux pump inhibitors that potentiate the activity of levofloxacin in Pseudomonas aeruginosa” (Bioorg Med Chem Lett, 2001)
Converted amounts (≈) assume the structure as drawn. Peptide text beside a SMILES is read from it.

Tests used:
Pseudomonas aeruginosa [1] = assay: Minimum inhibitory concentration required to inhibit growth of PAM 1032 strain of Pseudomonas aeruginosa that over expresses MexAB-Opr M efflux pump; format: functional
Outline: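 Intrinsic antibacterial activity was checked by measuring the MIC of the efflux pump inhibitor alone, without levofloxacin, against P. aeruginosa PAM 1032, which overexpresses MexAB-OprM.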

[2] = Stability in rat serum measured as % recovery at 2 hr; format: ADME; conditions: read-out: Recovery
Outline: (§1)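 Incubated at 37 °C in rat serum for the stated time, in parallel with a water control. Samples quenched dropwise with 70% trichloroacetic acid plus acetonitrile, then analysed by HPLC. Value is % recovery of unchanged compound, averaged over two or more experiments. Phe-Arg-β-naphthylamine (MC-207,110) served as positive control.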

Pseudomonas aeruginosa [3] = assay: Minimum concentration of compound required to reduce the MIC of levofloxacin 8-fold in PAM 1032 strain of Pseudomonas aeruginosa that over expresses MexAB-OprM efflux pump; format: functional
Outline: (§2)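 Levofloxacin MICs were measured on PAM 1032 (MexAB-OprM overexpressor) with and without efflux pump inhibitor. MPC₈ is the lowest inhibitor concentration that cuts the levofloxacin MIC 8-fold.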

[4] = Stability in rat serum measured as % recovery at 10 mins; format: ADME; conditions: read-out: Recovery; outline: as §1
[5] = Stability in rat serum measured as % recovery at 1 min; format: ADME; conditions: read-out: Recovery
Outline: (§3)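 Compounds were incubated in rat serum at 37 °C, with a parallel incubation in H₂O as control. At each time point, 70% trichloroacetic acid and CH₃CN were added dropwise. Unchanged compound was quantified by HPLC and reported as % recovery, averaged from two or more experiments.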

[6] = Stability in rat serum measured as % recovery at 3 mins; format: ADME; conditions: read-out: Recovery; outline: as §1
[7] = Stability in rat serum measured as % recovery at 5 mins; format: ADME; conditions: read-out: Recovery; outline: as §1
[8] = Stability in rat serum measured as % recovery at 10 min; format: ADME; conditions: read-out: Recovery; outline: as §3
[9] = Stability in rat serum measured as % recovery at 3 min; format: ADME; conditions: read-out: Recovery; outline: as §3
[10] = Stability in rat serum measured as % recovery at 5 min; format: ADME; conditions: read-out: Recovery; outline: as §3
Pseudomonas aeruginosa [11] = assay: Compound was evaluated in PAM 1032 strain of Pseudomonas aeruginosa for its effect on levofloxacin (40 ug/mL) potentiation; format: functional
Outline: (§4)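 Levofloxacin MIC read against P. aeruginosa PAM 1032, a laboratory strain overexpressing the MexAB-OprM pump, with the efflux pump inhibitor held at fixed levels of […].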

Pseudomonas aeruginosa [12] = assay: Compound was evaluated in PAM 1032 strain of Pseudomonas aeruginosa for its effect on levofloxacin ( 10 ug/mL) potentiation; format: functional; outline: as §4
Pseudomonas aeruginosa [13] = assay: Compound was evaluated in PAM 1032 strain of Pseudomonas aeruginosa for its effect on levofloxacin ( 5 ug/mL) potentiation; format: functional; outline: as §4
Pseudomonas aeruginosa [14] = assay: Compound was evaluated in PAM 1032 strain of Pseudomonas aeruginosa for its effect on levofloxacin (ug/mL) potentiation; format: functional; outline: as §4
Pseudomonas aeruginosa [15] = assay: Compound was evaluated in PAM 1032 strain of Pseudomonas aeruginosa for its effect on levofloxacin (20 ug/mL) potentiation; format: functional; outline: as §4
Pseudomonas aeruginosa [16] = assay: Minimum concentration of compound required to reduce the MIC of levofloxacin 8-fold in PAM 1032 strain of Pseudomonas aeruginosa tha over expresses MexAB-Opr M efflux pump; format: functional; outline: as §2

Compound | MIC (Pseudomonas aeruginosa [1]) [µg/mL] | remaining at 2 h [2] [%] | MPC (Pseudomonas aeruginosa [3]) [µg/mL] | remaining at 10 min [4] [%] | remaining at 1 min [5] [%] | remaining at 0.05 h [6] [%] | remaining at 5 min [7] [%] | remaining at 10 min [8] [%] | remaining at 0.05 h [9] [%] | remaining at 5 min [10] [%] | MIC (Pseudomonas aeruginosa [11]) [µg/mL] | MIC (Pseudomonas aeruginosa [12]) [µg/mL] | MIC (Pseudomonas aeruginosa [13]) [µg/mL] | MIC (Pseudomonas aeruginosa [14]) [µg/mL] | MIC (Pseudomonas aeruginosa [15]) [µg/mL] | MPC (Pseudomonas aeruginosa [16]) [µg/mL]
N=C(N)NCCC[C@H](NC(=O)[C@@H](N)Cc1ccccc1)C(=O)Nc1ccc2ccccc2c1 [PABETAN] (HELM PEPTIDE1{F.R.[c1ccc2cc(N[*:1])ccc2c1]}$$$$V2.0) | > 512 | 0 | 10 | 25 | 100 | 73 | 55 |  |  |  |  |  |  |  |  | 
NCCC[C@H](NC(=O)[C@@H](N)Cc1ccccc1)C(=O)Nc1ccc2ccccc2c1 | 512 (≈ 1270 µM) |  | 5 |  | 100 |  |  | 36 | 80 | 64 |  |  |  |  |  | 
NCCC[C@H](N)C(=O)N[C@@H](CCc1ccccc1)C(=O)Nc1cnc2ccccc2c1 |  |  | 10 |  |  |  |  |  |  |  | 0.015 | 0.5 | 4 | 4 | 0.06 | 
CN(C(=O)[C@@H](N)Cc1ccccc1)[C@@H](CCCN)C(=O)Nc1ccc2ccccc2c1.O=C(O)C(F)(F)F.O=C(O)C(F)(F)F | 256 |  | 5 |  | 100 |  |  | 97 | 99 | 100 |  |  |  |  |  | 
NCCC[C@H](N)C(=O)N[C@@H](Cc1ccccc1)C(=O)Nc1ccc2ccccc2c1 | 512 (≈ 1270 µM) |  | 10 |  | 100 |  |  | 38 | 87 | 76 |  |  |  |  |  | 
NCCC[C@H](NC(=O)[C@@H](N)CCc1ccccc1)C(=O)Nc1cnc2ccccc2c1 |  |  | 10 |  |  |  |  |  |  |  | 0.03 | 0.06 | 1 | 4 | 0.03 | 
NCCC[C@@H](N)C(=O)N[C@@H](CCc1ccccc1)C(=O)Nc1cnc2ccccc2c1 | > 512 | 95 | 10 |  | 100 |  |  | 100 | 98 | 98 | 0.015 | 0.125 | 1 | 4 | 0.03 | 10
NCCC[C@H](N)C(=O)N[C@H](CCc1ccccc1)C(=O)Nc1cnc2ccccc2c1 |  |  | 20 |  |  |  |  |  |  |  | 0.125 | 1 | 2 | 4 | 0.5 | 
NCCC[C@@H](N)C(=O)N[C@H](CCc1ccccc1)C(=O)Nc1cnc2ccccc2c1 |  |  | 20 |  |  |  |  |  |  |  | 0.125 | 2 | 4 | 4 | 0.125 | 
